From ChEMBL document CHEMBL1687853, “Increased glycolytic ATP synthesis is associated with tafenoquine resistance in Leishmania major” (Antimicrob Agents Chemother, 2011)
Activity calls are given as the source filed them. The rule behind the calls is not given here.

What was measured:
[1] = system: Leishmania major; assay: Antileishmanial activity against wild type promastigotes of Leishmania major MHOM/JL/80/Friedlin assessed as inhibition of parasite growth after 72 hrs by MTT assay; assay type: functional, organism-based
Summary of the method: (§1)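 L. major Friedlin promastigotes, wild type or TFQ-resistant R4, were grown at 28°C in modified RPMI 1640 with 20% heat-inactivated FBS. R4 was selected stepwise from 2.5 to 4 μM TFQ over 10 weeks and kept in 4 μM. Parasites were exposed to increasing drug concentrations for 72 h at 28°C and viability was read by MTT. EC50 is 50% growth inhibition; resistance index is the R4/WT EC50 ratio.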

[2] = system: Leishmania major; assay: Resistant index, ratio of EC50 for tafenoquine-resistant promastigotes of Leishmania major R4 to EC50 for promastigotes of Leishmania major MHOM/JL/80/Friedlin; assay type: functional; summary of the method: as §1
[3] = system: Leishmania major; assay: Antileishmanial activity against tafenoquine-resistant promastigotes of Leishmania major R4 assessed as inhibition of parasite growth after 72 hrs by MTT assay; assay type: functional, organism-based; conditions: R4, 72 h; summary of the method: as §1
[4] = system: Leishmania major; assay: Drug uptake in promastigotes of tafenoquine-resistant promastigotes of Leishmania major R4 assessed per mg of protein at 5 uM after 15 mins by spectrofluorometric technique; assay type: ADME, organism-based; conditions: in vivo, 0.25 h
Summary of the method: (§2)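 Promastigotes at 2 × 10^7/ml were given 5 μM TFQ for 15 min at 28°C in culture medium, washed twice with PBS and lysed in 10% SDS, pH 4. TFQ was read fluorimetrically with excitation at 340 nm and emission at 360–460 nm. For the alkalinization condition, parasites were pretreated with 20 mM NH4Cl for 1 min and then given TFQ in the continued presence of NH4Cl for 15 min.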

[5] = system: Leishmania major; assay: Effect on ATP synthesis in wild type promastigotes of Leishmania major MHOM/JL/80/Friedlin assessed as decrease of ATP level up to 20 uM after 60 mins by celltiter- glo luminescent assay; assay type: functional, organism-based
Summary of the method: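 Promastigotes at 4 × 10^6/ml were held in culture medium with TFQ at 1, 2, 5, 10 or 20 µM for 60 min. Cells were mixed 1:1 with CellTiter-Glo and kept 10 min in the dark. Luminescence, proportional to ATP, was then read.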

[6] = system: Leishmania major; assay: Induction of acidification in tafenoquine-resistant promastigotes of Leishmania major R4 assessed as decrease of pH at 5 uM after 30 mins; assay type: functional, organism-based
Summary of the method: (§3)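 R4 or revertant promastigotes (R4 grown 1 month drug-free) were loaded with BCECF-AM (5 μg/ml, 30 min, 28°C) and washed. Cells at 2 × 10^7/ml in culture medium then received 5 μM TFQ or 20 mM sodium azide for 1–30 min. pHi came from the 490/440 nm excitation ratio (emission 535 nm), calibrated with nigericin-treated cells at set pH values.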

[7] = system: Leishmania major; assay: Drug uptake in wild type promastigotes of Leishmania major MHOM/JL/80/Friedlin assessed per mg of protein at 5 uM after 15 mins by spectrofluorometric technique in presence of ammonium chloride; conditions: in vivo, 0.25 h
[8] = system: Leishmania major; assay: Drug uptake in promastigotes of tafenoquine-resistant promastigotes of Leishmania major revert R4 assessed per mg of protein at 5 uM after 15 mins by spectrofluorometric technique in presence of ammonium chloride; conditions: in vitro, 0.25 h
[9] = system: Leishmania major; assay: Induction of acidification in tafenoquine-resistant promastigotes of Leishmania major R4 assessed as decrease of pH at 20 mM after 30 mins; assay type: functional, organism-based; summary of the method: as §3
[10] = system: Leishmania major; assay: Drug uptake in promastigotes of tafenoquine-resistant promastigotes of Leishmania major R4 at 2.5 uM after 5 mins by spectrofluorometric technique; assay type: ADME, organism-based; conditions: in vivo
[11] = system: Leishmania major; assay: Induction of acidification in tafenoquine-resistant promastigotes of Leishmania major revert R4 assessed as decrease of pH at 5 uM after 30 mins; assay type: functional, organism-based; summary of the method: as §3
[12] = system: Leishmania major; assay: Drug uptake in promastigotes of tafenoquine-resistant promastigotes of Leishmania major revert R4 assessed per mg of protein at 5 uM after 15 mins by spectrofluorometric technique; assay type: ADME, organism-based; conditions: in vivo, 0.25 h; summary of the method: as §2
[13] = system: Leishmania major; assay: Drug uptake in promastigotes of tafenoquine-resistant promastigotes of Leishmania major R4 assessed per mg of protein at 5 uM after 15 mins by spectrofluorometric technique in presence of ammonium chloride; conditions: in vitro, 0.25 h
[14] = system: Leishmania major; assay: Induction of acidification in wild type promastigotes of Leishmania major MHOM/JL/80/Friedlin assessed as decrease of pH at 5 uM after 30 mins; assay type: functional, organism-based
Summary of the method: (§4)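 Promastigotes were loaded with BCECF-AM (5 µg/ml) in pH 7.4 standard buffer for 30 min at 28°C and washed twice. Cells at 2 × 10^7/ml in culture medium then received 20 mM sodium azide or 5 µM TFQ for 1, 3, 5, 10 or 30 min. The ratio at excitation 490/440 nm, emission 535 nm, was converted to pHi with a nigericin calibration curve.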

[15] = system: Leishmania major; assay: Drug uptake in wild type promastigotes of Leishmania major MHOM/JL/80/Friedlin at 2 uM after 5 mins by spectrofluorometric technique; assay type: ADME, organism-based; conditions: in vivo
[16] = system: Leishmania major; assay: Induction of acidification in wild type promastigotes of Leishmania major MHOM/JL/80/Friedlin assessed as decrease of pH at 20 mM after 30 mins; assay type: functional, organism-based; summary of the method: as §4
[17] = system: Leishmania major; assay: Drug uptake in wild type promastigotes of Leishmania major MHOM/JL/80/Friedlin assessed per mg of protein at 5 uM after 15 mins by spectrofluorometric technique; assay type: ADME, organism-based; conditions: in vivo, 0.25 h
Summary of the method: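 L. major Friedlin promastigotes, grown 48 h at 28°C in RPMI 1640 with 20% iFBS, were used at 2 × 10^7/ml. Cells were exposed to 5 µM TFQ for 15 min at 28°C in culture medium, washed twice in PBS and lysed in 10% SDS, pH 4. Emission was read at 360–460 nm with excitation at 340 nm.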

[18] = system: Leishmania major; assay: Drug uptake in promastigotes of tafenoquine-resistant promastigotes of Leishmania major revert R4 at 5 uM after 5 mins by spectrofluorometric technique; assay type: ADME, organism-based; conditions: in vivo
[19] = system: Leishmania major; assay: Effect on ATP synthesis in tafenoquine-resistant promastigotes of Leishmania major R4 assessed as increase of ATP level at up to 20 uM after 60 mins by celltiter- glo luminescent assay; assay type: functional, organism-based
Summary of the method: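 Promastigotes at 4 × 10^6/ml were incubated in culture medium with 1, 2, 5, 10 or 20 μM TFQ for 60 min. ATP was measured by CellTiter-Glo: an aliquot was mixed with an equal volume of reagent, held 10 min in the dark, and luminescence was read.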

[20] = system: Leishmania major; assay: Induction of acidification in tafenoquine-resistant promastigotes of Leishmania major revert R4 assessed as decrease of pH at 20 mM after 30 mins; assay type: functional, organism-based; summary of the method: as §3

Row | Structure (SMILES) | EC50 [1] | Ratio EC50 [2] | EC50 [3] | further results
1 | CCN(CC)CCCCCCNc1cc(OC)cc2c(C)ccnc12.Cl.Cl | 12 µM | 2 | 24.5 µM | –
2 | C[C@@H]1[C@H](O)[C@@H](C)/C=C/C=C/C=C/C=C/C=C/C=C/C=C/[C@H](O[C@@H]2O[C@H](C)[C@@H](O)[C@H](N)[C@@H]2O)C[C@@H]2O[C@](O)(C[C@@H](O)C[C@@H](O)[C@H](O)CC[C@@H](O)C[C@@H](O)CC(=O)O[C@H]1C)C[C@H](O)[C@H]2C(=O)O [AMPHOTERICIN B] | 1.87 µM | 1.7 | 3.16 µM | –
3 | CCN(CC)CCCC(C)Nc1ccnc2cc(Cl)ccc12 (stereo not drawn) [CHLOROQUINE] | 18.8 µM | 1.3 | 23.8 µM | –
4 | COc1cccc2c1C(=O)c1c(O)c3c(c(O)c1C2=O)C[C@@](O)(C(C)=O)C[C@@H]3O[C@H]1C[C@H](N)[C@H](O)[C@H](C)O1 [DAUNORUBICIN] | 0.22 µM | 1.7 | 0.38 µM | –
5 | CC(=O)N1CCN(c2ccc(OCC3COC(Cn4ccnc4)(c4ccc(Cl)cc4Cl)O3)cc2)CC1 (stereo not drawn) [KETOCONAZOLE] | 20 µM | 1.4 | 28.1 µM | –
6 | OC(c1cc(C(F)(F)F)nc2c(C(F)(F)F)cccc12)C1CCCCN1 (stereo not drawn) [MEFLOQUINE] | 12.5 µM | 1.1 | 13.9 µM | –
7 | CCCCCCCCCCCCCCCCOP(=O)([O-])OCC[N+](C)(C)C [MILTEFOSINE] | 17.7 µM | 1.5 | 25.7 µM | –
8 | NC[C@@H]1O[C@H](O[C@H]2[C@@H](O)[C@H](O[C@@H]3[C@@H](O)[C@H](N)C[C@H](N)[C@H]3O[C@H]3O[C@H](CO)[C@@H](O)[C@H](O)[C@H]3N)O[C@@H]2CO)[C@H](N)[C@@H](O)[C@@H]1O [PAROMOMYCIN] | 4.29 µM | 1 | 3.98 µM | –
9 | N=C(N)c1ccc(OCCCCCOc2ccc(C(=N)N)cc2)cc1 [PENTAMIDINE] | 0.28 µM | 1.8 | 0.45 µM | –
10 | COc1cc(NC(C)CCCN)c2ncccc2c1 (stereo not drawn) [PRIMAQUINE] | 27.7 µM | 1.9 | 53 µM | –
11 | C=C[C@H]1CN2CC[C@H]1C[C@H]2[C@H](O)c1ccnc2ccc(OC)cc12 [QUININE] | 9.41 µM | 1 | 9.53 µM | –
12 | COc1cc(C)c2c(Oc3cccc(C(F)(F)F)c3)c(OC)cc(NC(C)CCCN)c2n1 (stereo not drawn) [TAFENOQUINE] | 2.24 µM | 2.5 | 5.49 µM | Drug uptake [4]: 8809 a.u.; Activity [5]: Active; Activity [6]: inactive; Drug uptake [7]: 7009 a.u.; Drug uptake [8]: 8524 a.u.; Activity [9]: inactive; Drug uptake [10]: Active; Activity [11]: Active; Drug uptake [12]: 9657 a.u.; Drug uptake [13]: 8462 a.u.; Activity [14]: Active; Drug uptake [15]: Active; Activity [16]: Active; Drug uptake [17]: 10775 a.u.; Drug uptake [18]: Active; Activity [19]: Active; Activity [20]: Active
